Test results: ChEMBL document CHEMBL1123468, “Synthesis and antiviral activity of (E)-5-(2-bromovinyl)uracil and (E)-5-(2-bromovinyl)uridine” (1986)
≈ marks a conversion by molar mass, not a printed value.

Assays:
E6SM = experiment: The concentration required to reduce the cytopathogenicity of HSV-1 (KOS) in E6SM cell culture by 50% in absence of 0 ug/mL dThd; type: functional; conditions: Homo sapiens
Summary of the method: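 E6SM cells infected with HSV-1 (KOS), with dThd added to the culture medium at the stated concentration. The value is the minimum concentration that reduces viral cytopathogenicity by 50%.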

M21 = experiment: The compound was tested for its antiviral activity against HSV-1 (KOS) virus in M-21 (GM137) cell line,; type: functional; conditions: Homo sapiens
Summary of the method: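 Virus-induced cytopathogenicity in cell culture, scored microscopically. The value is the minimum concentration that cuts viral cytopathogenicity by 50%. Normal cell morphology was also checked microscopically at up to 400 μg/mL.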

Compound	MIC50 (E6SM)	MIC50 (M21)
Oc1ncc(/C=C/Br)c(O)n1	7 µg/mL (≈ 32.3 µM)	
O=c1[nH]c(=O)n([C@H]2C[C@H](O)[C@@H](CO)O2)cc1/C=C/Br [BRIVUDINE]		0.02 µg/mL (≈ 0.06 µM)
